ChEMBL document CHEMBL1671842, “Synthesis and antibacterial activity of a novel class of 15-membered macrolide antibiotics, "11a-azalides"” (2011)
Values after ≈ are worked out from the molar mass of the structure shown.

How the values were obtained:
Streptococcus pneumoniae [1] = experiment: Antibacterial activity against erythromycin-susceptible Streptococcus pneumoniae ATCC 49619; assay type: functional
Summary of the method: (§1)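 MIC by broth microdilution following CLSI (formerly NCCLS) guidelines for S. pneumoniae.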

Streptococcus pneumoniae [2] = experiment: Antibacterial activity against erythromycin-resistant Streptococcus pneumoniae 205; assay type: functional; summary of the method: as §1

SMILES | MIC (Streptococcus pneumoniae [1]) | MIC (Streptococcus pneumoniae [2])
CO[C@]1(C)C[C@H](O[C@H]2[C@H](C)[C@@H](O[C@@H]3O[C@H](C)C[C@H](N(C)C)[C@H]3O)[C@@](C)(O)C[C@@H](C)[C@H](O)[C@H](C)CN(C)CCOC(=O)[C@@H]2C)O[C@@H](C)[C@@H]1O | 4 µg/mL (≈ 5.79 µM) | > 128 µg/mL
CO[C@]1(C)C[C@H](O[C@H]2[C@H](C)[C@@H](O[C@@H]3O[C@H](C)C[C@H](N(C)C)[C@H]3O)[C@@](C)(O)C[C@@H](C)[C@H](O)[C@H](C)CN(C)[C@@H](COCc3ccccc3)COC(=O)[C@@H]2C)O[C@@H](C)[C@@H]1O | 2 µg/mL (≈ 2.47 µM) | 128 µg/mL (≈ 158 µM)
CO[C@]1(C)C[C@H](O[C@H]2[C@H](C)[C@@H](O[C@@H]3O[C@H](C)C[C@H](N(C)C)[C@H]3O)[C@@](C)(O)C[C@@H](C)[C@H](O)[C@H](C)CN(C)C[C@@H](COCc3ccccc3)OC(=O)[C@@H]2C)O[C@@H](C)[C@@H]1O | 1 µg/mL (≈ 1.23 µM) | 64 µg/mL (≈ 78.9 µM)
CO[C@]1(C)C[C@H](O[C@H]2[C@H](C)[C@@H](O[C@@H]3O[C@H](C)C[C@H](N(C)C)[C@H]3O)[C@@](C)(O)C[C@@H](C)[C@H](O)[C@H](C)CN(C)C[C@H](COCc3ccccc3)OC(=O)[C@@H]2C)O[C@@H](C)[C@@H]1O | 0.12 µg/mL (≈ 0.148 µM) | 32 µg/mL (≈ 39.5 µM)
CC[C@H]1OC(=O)[C@H](C)[C@@H](O[C@H]2C[C@@](C)(OC)[C@@H](O)[C@H](C)O2)[C@H](C)[C@@H](O[C@@H]2O[C@H](C)C[C@H](N(C)C)[C@H]2O)[C@](C)(OC)C[C@@H](C)C(=O)[C@H](C)[C@@H](O)[C@]1(C)O [CLARITHROMYCIN] | 0.03 µg/mL (≈ 0.0401 µM) | > 128 µg/mL
